{"data": "Results gathered from unrelated publications", "note": "Compare with care: the assays were run in different laboratories."}
{"Structure (SMILES)": "Cc1sc2c(c1C)C(c1ccc(Cl)cc1)=N[C@H](CC(=O)OC(C)(C)C)c1nnc(C)n1-2", "tested on": "HBL1", "test": "cell growth or viability, ATP luminescence", "setting": "1 µM, 5 days", "measurement": "viability", "result": "110%"}
{"Structure (SMILES)": "C[C@@H](N)[C@H](O)CCCCCCCC(=O)CCCCCCCCCCCCCC[C@@H](O[C@@H]1O[C@H](CO)[C@H](O)[C@H](O)[C@H]1O)[C@@H](C)N", "tested on": "Escherichia coli", "test": "microbial growth, resazurin", "test system": "ATCC10536", "setting": "50 µM", "measurement": "inhibition", "result": "100%"}
{"Structure (SMILES)": "N.N.[Cl][Pt][Cl]", "tested on": "HBL1", "test": "cell growth or viability, ATP luminescence", "setting": "10 µM, 72 h", "measurement": "inhibition", "result": "100%"}
{"Structure (SMILES)": "CO/N=C(\\C(=O)N[C@@H]1C(=O)N2C(C(=O)O)=C(COC(C)=O)CS[C@H]12)c1csc(N)n1", "tested on": "Escherichia coli", "test": "microbial killing", "test system": "ATCC 8739, ATCC8739", "measurement": "MBC", "result": "1 µM"}
{"Structure (SMILES)": "N.N.[Cl][Pt][Cl]", "tested on": "BEAS-2B", "test": "cell growth or viability, MTT", "setting": "24 h", "measurement": "IC50", "result": "103 µM"}
{"Structure (SMILES)": "C[C@@H](O)[C@H]1C(=O)N2C(C(=O)O)=C(S[C@@H]3CN[C@H](C(=O)N(C)C)C3)[C@H](C)[C@H]12", "tested on": "Escherichia coli", "test": "microbial growth", "test system": "ATCCBAA2452", "setting": "drug-resistant strain", "measurement": "MIC", "result": "> 8 µg/mL"}
{"Structure (SMILES)": "CN1C(=O)/C(=N\\Nc2ncc(-c3cc4ccccc4oc3=O)s2)c2cc(Cl)ccc21", "tested on": "Staphylococcus aureus", "test": "microbial growth, broth dilution", "test system": "ATCC43300 MRSA", "measurement": "MIC", "result": "1.3 µg/mL"}
{"Structure (SMILES)": "NC[C@H]1OB(O)c2c(OCCCO)cccc21", "tested on": "Escherichia coli", "test": "microbial growth", "test system": "ATCC25922", "setting": "16 h", "measurement": "MIC", "result": "1.56 µM"}
{"Structure (SMILES)": "CC(=O)NC[C@H]1CN(c2ccc(N3CCOCC3)c(F)c2)C(=O)O1", "tested on": "Staphylococcus aureus", "test": "microbial growth, broth dilution", "test system": "ATCC43300 MRSA", "measurement": "MIC", "result": "2.3 µg/mL"}
{"Structure (SMILES)": "C[C@H]1COc2c(N3CCN(C)CC3)c(F)cc3c(=O)c(C(=O)O)cn1c23", "tested on": "Escherichia coli", "test": "microbial growth", "test system": "ATCCBAA2452", "setting": "drug-resistant strain", "measurement": "MIC", "result": "≤ 0.03 µg/mL"}
{"Structure (SMILES)": "CCn1cc(C(=O)O)c(=O)c2cc(F)c(N3CCNCC3)cc21", "tested on": "Escherichia coli", "test": "microbial killing", "test system": "ATCC 8739, ATCC8739", "measurement": "MBC", "result": "0.25 µM"}
